Results on twelve molecules are retold here after ChEMBL document CHEMBL4014267, “Anti-inflammatory and Antiosteoporosis Flavonoids from the Rhizomes of Helminthostachys zeylanica” (J Nat Prod, 2017).

Holding throughout (format): functional, cell-based
Test [1] deals with RAW264.7. Briefly: Antiosteoporotic activity in mouse RAW264.7 cells assessed as inhibition of RANKL-induced osteoclast differentiation after 4 to 5 days by TRAP assay. In outline: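 RAW264.7 macrophages were differentiated for 4−5 days in DMEM with 100 ng/mL recombinant murine RANKL, alone or with test agent at 1, 3, 10 or 20 μM. Cells were then fixed and TRAP activity was read with a p-nitrophenylphosphate reaction buffer.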

In another test the test system is BV-2. The test can be described thus: Antiinflammatory activity in mouse BV2 cells assessed as inhibition of LPS-induced nitric oxide production after 24 hrs by Griess assay. As to conditions: BV-2, 24 h. The essentials: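 Murine BV2 microglia were grown in DMEM with 5% FBS and stimulated with LPS (0.5 μg/mL). NO was read as nitrite accumulated in the medium 24 h after stimulation, using Griess reagent.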
For orientation: Nitrite, measured by Griess reagent, commonly stands in for NO production.

For test [2], the system named is RAW264.7. The test can be described thus: Osteoblastogenic activity in mouse […] cells at 10 uM.

Activity calls are given as the source filed them. The rule behind the calls is not given here. A value given as a limit tells only on which side of the number the result lay.

Regarding `O=c1c(-c2ccc(O)cc2)coc2cc(O)cc(O)c12` [GENISTEIN], the IC50 (in general, the concentration needed to halve the response being measured) in the test on RAW264.7 [1] is 11.4 µM.

On to `CC1=CCCC(C)(C)C1Cc1c(O)cc(/C=C/c2ccc(O)cc2)cc1O` (stereo not drawn), for which the IC50 in the test with BV-2 was found to be 6.2 µM.

In the case of `S=C(S)N1CCCC1` [PYRROLIDINE DITHIOCARBAMATE], the half-inhibitory concentration (IC50) in the test with BV-2 turned out to be 10.8 µM.

On to `CC1(C)CCC[C@]2(C)Oc3c(c(O)cc4oc(-c5ccc(O)c(O)c5)cc(=O)c34)C[C@H]12`, for which the values for the IC50 with BV-2 and in the test with RAW264.7 [1] were 19.7 µM and 4.6 µM, respectively. In addition, the outcome in the test with RAW264.7 [2] was inactive.

With `C=C1CCCC(C)(C)[C@H]1Cc1c(O)cc2oc(-c3ccc(O)c(O)c3)cc(=O)c2c1O`, in the test on BV-2, the IC50 was 6.5 µM.

Take `CC1=CCCC(C)(C)C1Cc1c(O)c(O)cc2oc3c(=O)c4c(O)cc(O)cc4oc3c12` (stereo not drawn) [UGONIN M]: the figures for the IC50 with BV-2 and in the test with RAW264.7 [1] were 10.1 µM and 2.5 µM, respectively. For the same molecule, in the test with RAW264.7 [2], the outcome was inactive.

With `C=C1CCCC(C)(C)[C@H]1Cc1c(OC)cc2oc(-c3ccc(O)c(O)c3)c(OC)c(=O)c2c1O`, the IC50 with BV-2 was 6.7 µM; with RAW264.7 [1], 3.2 µM. Moreover, the result in the test with RAW264.7 [2] was inactive.

As to `CC1(C)CC=C[C@]2(C)Oc3c(O)cc4oc5c(=O)c6c(O)cc(O)cc6oc5c4c3C[C@H]12` [UGONIN O], the half-inhibitory concentration (IC50) in the test with BV-2 came to 7.7 µM; in the test with RAW264.7 [1], 3.3 µM. Also, the outcome in the test with RAW264.7 [2] was inactive.

Take `CC1(C)CCC[C@]2(C)Oc3c(O)cc4oc5c(=O)c6c(O)cc(O)cc6oc5c4c3C[C@H]12`: the concentration for half-maximal inhibition (IC50) in the test with BV-2 came to 7 µM; with RAW264.7 [1], 3.5 µM. Besides, the outcome with RAW264.7 [2] was inactive.

Regarding `CC1=CCCC(C)(C)C12Cc1c(c(O)cc3oc4c(=O)c5c(O)cc(O)cc5oc4c13)O2` (stereo not drawn), the IC50 with BV-2 is 18 µM; in the test on RAW264.7 [1], 4.5 µM. In addition, the result in the test with RAW264.7 [2] was inactive.

For `CC1(C)CCC[C@@]2(C)Oc3c(c(O)cc4oc(-c5ccc(O)c(O)c5)cc(=O)c34)C[C@H]12`, the IC50 in the test with BV-2 is 24.1 µM; in the test on RAW264.7 [1] it was > 10 µM. The result with RAW264.7 [2] was inactive.

For `C=C1CCCC(C)(C)[C@H]1Cc1c(OC)cc2oc(-c3ccc(O)c(O)c3)cc(=O)c2c1O`, the 50% inhibitory concentration (IC50) in the test on BV-2 stood at 8.1 µM; with RAW264.7 [1], 1.8 µM. Also, in the test on RAW264.7 [2], the result was Active.
